Calls of active or inactive are those of the source. No cut-off for these calls is given here.
Columns and labels:
[1] = biological target: T1, Squalene synthase ERG9 (Saccharomyces cerevisiae (strain ATCC 204508 / S288c) (Baker's yeast)) (UniProt P29704); test: Inhibition of Baker's yeast squalene synthetase using [1-3H]farnesyl pyrophosphate as substrate at 4 uM preincubated for up to 5 hrs before substrate addition by liquid scintillation spectrometer analysis
T1 sequence (whole entry): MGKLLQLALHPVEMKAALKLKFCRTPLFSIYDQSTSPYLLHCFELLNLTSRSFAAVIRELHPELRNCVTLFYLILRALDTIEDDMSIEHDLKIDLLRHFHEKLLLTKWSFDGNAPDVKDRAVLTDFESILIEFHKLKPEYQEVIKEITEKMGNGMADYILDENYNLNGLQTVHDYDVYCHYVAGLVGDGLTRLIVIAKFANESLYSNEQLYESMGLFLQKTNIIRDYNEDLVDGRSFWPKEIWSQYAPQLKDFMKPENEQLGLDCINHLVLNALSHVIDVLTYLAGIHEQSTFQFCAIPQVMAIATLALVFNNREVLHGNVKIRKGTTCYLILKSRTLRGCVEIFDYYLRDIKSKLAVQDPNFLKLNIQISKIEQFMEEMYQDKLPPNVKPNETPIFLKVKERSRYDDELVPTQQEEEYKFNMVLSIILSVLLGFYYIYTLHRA

[2] = biological target: T1, Squalene synthase ERG9 (Saccharomyces cerevisiae (strain ATCC 204508 / S288c) (Baker's yeast)); test: Inhibition of Baker's yeast squalene synthetase assessed as incorporation of [1-3H]farnesyl pyrophosphate into squalene up to 20 uM after 2 mins by liquid scintillation spectrometer analysis
Procedure, shortened: (§1)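 Enzyme: yeast […] from sonicated baker's yeast, high-speed supernatant precipitated at 30–55% ammonium sulfate, dialyzed in 100 mM K phosphate pH 7.0 with 20 mM 2-mercaptoethanol. Assay in 1 ml at 37 °C, started with enzyme (1.34 mg/ml protein): [1-3H]FPP 1–10 µM, 10 mM MgCl2, 1.6 mM NADPH, 50 mM K phosphate pH 7.5. Squalene recovered by minicolumn and scintillation counted. Each point done in at least two independent experiments.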

[3] = biological target: T1, Squalene synthase ERG9 (Saccharomyces cerevisiae (strain ATCC 204508 / S288c) (Baker's yeast)); test: Competitive inhibition of Baker's yeast squalene synthetase using [1-3H]farnesyl pyrophosphate as substrate by Lineweaver-Burk graphic analysis
Procedure, shortened: as §1

[4] = biological target: T1, Squalene synthase ERG9 (Saccharomyces cerevisiae (strain ATCC 204508 / S288c) (Baker's yeast)); test: Inhibition of Baker's yeast squalene synthetase assessed as incorporation of [1-3H]farnesyl pyrophosphate into squalene at 2 to 6 uM after 2 mins by liquid scintillation spectrometer analysis
Procedure, shortened: as §1

[5] = biological target: T1, Squalene synthase ERG9 (Saccharomyces cerevisiae (strain ATCC 204508 / S288c) (Baker's yeast)); test: Mixed type inhibition of Baker's yeast squalene synthetase using [1-3H]farnesyl pyrophosphate as substrate by Lineweaver-Burk graphic analysis
Procedure, shortened: as §1

Row | SMILES | inhibition [1] | inhibition [2] | inhibition [3] | inhibition [4] | inhibition [5]
1 | CC(C)=CCC/C(C)=C/CC/C(I)=C\COP(=O)(O)OP(=O)(O)O | Active | inactive | Active | – | –
2 | CC(C)=CCC/C(C)=C/COP(=O)(O)OP(=O)(O)O | – | inactive | Active | Active | –
3 | CC(C)=CCC/C(C)=C/CCC#CCOP(=O)(O)OP(=O)(O)O | Active | inactive | – | – | Active
4 | CC(C)=CCC/C(C)=C/CC/C(C)=C/COP(=O)(O)OP(=O)(O)O | – | – | – | Active | –
5 | CC(C)CCCC(C)CCCC(C)CCOP(=O)(O)OP(=O)(O)O (stereo not given) | – | inactive | Active | – | –
6 | CSC(C/C=C(\C)CCC=C(C)C)/C(C)=C/COP(=O)(O)OP(=O)(O)O (stereo not given) | Active | inactive | Active | – | –
7 | CC/C(=C\COP(=O)(O)OP(=O)(O)O)CC/C=C(\C)CCC=C(C)C | – | inactive | Active | Active | –
8 | C/C(=C\COP(=O)(O)OP(=O)(O)O)CCCC(C)CCCC(C)CCCC(C)C (mixture of isomers) | – | inactive | Active | – | –
9 | CC(C)=CCC/C(C)=C/CC/C=C(/I)COP(=O)(O)OP(=O)(O)O | Active | inactive | Active | – | –
10 | CC(C)=CCC/C(C)=C/CC/C=C/COP(=O)(O)OP(=O)(O)O | Active | inactive | – | – | Active
11 | C/C(=C\COP(=O)(O)OP(=O)(O)O)CCCC(C)CCCC(C)C (stereo not given) | – | inactive | Active | – | –
12 | CC(C)=CCC/C(C)=C/CC/C(C)=C(\C)COP(=O)(O)OP(=O)(O)O | – | inactive | – | Active | –
